Measurements from ChEMBL document CHEMBL1255285, “Spontaneous deletion of the methicillin resistance determinant, mecA, partially compensates for the fitness cost associated with high-level vancomycin resistance in Staphylococcus aureus” (2008).
Values after ≈ are worked out from the molar mass of the structure shown.

Columns and labels:
Type in all cases: functional
Staphylococcus aureus [1] = assay: Antimicrobial activity against oxacillin sensitive and tetracycline resistant Staphylococcus aureus isolate 450MHomodeltamecA with mecA::tetM genotype by broth microdilution method
How it was run: (§1)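 Broth microdilution MIC in cation-adjusted Mueller-Hinton broth per CLSI (formerly NCCLS) guidelines. Strains were routinely grown in brain heart infusion broth or agar at 37°C with shaking at 220 rpm. Vancomycin-passaged derivatives were raised by serial broth passage through 0.5 to 32 µg/ml vancomycin, then maintained on BHI agar with 32 µg/ml vancomycin.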

Staphylococcus aureus [2] = assay: Antimicrobial activity against homotypic oxacillin resistant and vancomycin resistant Staphylococcus aureus isolate 5836V32 by broth microdilution method; how it was run: as §1
Staphylococcus aureus [3] = assay: Antimicrobial activity against oxacillin sensitive and vancomycin resistant Staphylococcus aureus isolate VP32 by broth microdilution method; how it was run: as §1
Staphylococcus aureus [4] = assay: Antimicrobial activity against homotypic oxacillin resistant and vancomycin sensitive Staphylococcus aureus isolate 3130 by broth microdilution method; how it was run: as §1
Staphylococcus aureus [5] = assay: Antimicrobial activity against homotypic oxacillin resistant Staphylococcus aureus isolate 450MHomo by broth microdilution method; how it was run: as §1
Staphylococcus aureus [6] = assay: Antimicrobial activity against heterotypic oxacillin resistant and vancomycin intermediate resistant Staphylococcus aureus isolate 5836 by broth microdilution method; how it was run: as §1
Staphylococcus aureus [7] = assay: Antimicrobial activity against oxacillin sensitive and vancomycin resistant Staphylococcus aureus isolate 5836VR by broth microdilution method
How it was run: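 MIC by broth microdilution in cation-adjusted Mueller-Hinton broth, following CLSI (formerly NCCLS) guidelines. The isolate came from an MRSA parent passaged in broth through stepwise vancomycin (0.5 to 32 µg/ml). It was then kept on BHI agar with 32 µg/ml vancomycin and selected as unable to grow on 6 µg/ml oxacillin. Routine growth was in BHI at 37°C.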

Staphylococcus aureus [8] = assay: Antimicrobial activity against oxacillin sensitive and tetracycline and vancomycin resistant Staphylococcus aureus isolate 3130V32deltamecA with mecA::tetM genotype by broth microdilution method; how it was run: as §1
Staphylococcus aureus [9] = assay: Antimicrobial activity against homotypic oxacillin resistant and vancomycin resistant Staphylococcus aureus isolate 5827V32 by broth microdilution method; how it was run: as §1
Staphylococcus aureus [10] = assay: Antimicrobial activity against oxacillin sensitive and vancomycin resistant Staphylococcus aureus isolate 3130VR by broth microdilution method; how it was run: as §1
Staphylococcus aureus [11] = assay: Antimicrobial activity against homotypic oxacillin resistant and vancomycin resistant Staphylococcus aureus isolate 3130V32 by broth microdilution method; how it was run: as §1
Staphylococcus aureus [12] = assay: Antimicrobial activity against oxacillin sensitive Staphylococcus aureus isolate 450MHomoex with SCCmec excised genotype by broth microdilution method; how it was run: as §1
Staphylococcus aureus [13] = assay: Antimicrobial activity against homotypic oxacillin resistant and vancomycin intermediate resistant Staphylococcus aureus isolate 5827 by broth microdilution method; how it was run: as §1

SMILES	MIC (Staphylococcus aureus [1]) [µg/mL]	MIC (Staphylococcus aureus [2]) [µg/mL]	MIC (Staphylococcus aureus [3]) [µg/mL]	MIC (Staphylococcus aureus [4]) [µg/mL]	MIC (Staphylococcus aureus [5]) [µg/mL]	MIC (Staphylococcus aureus [6]) [µg/mL]	MIC (Staphylococcus aureus [7]) [µg/mL]	MIC (Staphylococcus aureus [8]) [µg/mL]	MIC (Staphylococcus aureus [9]) [µg/mL]	MIC (Staphylococcus aureus [10]) [µg/mL]	MIC (Staphylococcus aureus [11]) [µg/mL]	MIC (Staphylococcus aureus [12]) [µg/mL]	MIC (Staphylococcus aureus [13]) [µg/mL]
Cc1onc(-c2ccccc2)c1C(=O)N[C@@H]1C(=O)N2[C@@H]1SC(C)(C)[C@@H]2C(=O)O [OXACILLIN]	0.5 (≈ 1.25 µM)	> 8	0.5 (≈ 1.25 µM)	> 8	> 8	> 8	0.25 (≈ 0.623 µM)	0.5 (≈ 1.25 µM)	> 8	0.5 (≈ 1.25 µM)	> 8	0.5 (≈ 1.25 µM)	> 8
CN[C@H](CC(C)C)C(=O)N[C@H]1C(=O)N[C@@H](CC(N)=O)C(=O)N[C@H]2C(=O)N[C@H]3C(=O)N[C@H](C(=O)N[C@H](C(=O)O)c4cc(O)cc(O)c4-c4cc3ccc4O)[C@H](O)c3ccc(c(Cl)c3)Oc3cc2cc(c3O[C@@H]2O[C@H](CO)[C@@H](O)[C@H](O)[C@H]2O[C@H]2C[C@](C)(N)[C@H](O)[C@H](C)O2)Oc2ccc(cc2Cl)[C@H]1O [VANCOMYCIN]	–	32 (≈ 22.1 µM)	32 (≈ 22.1 µM)	–	–	8 (≈ 5.52 µM)	32 (≈ 22.1 µM)	32 (≈ 22.1 µM)	32 (≈ 22.1 µM)	32 (≈ 22.1 µM)	32 (≈ 22.1 µM)	–	–
